The species named for experiment [1] is Homo sapiens. Kind of experiment: Inhibitory activity against U-46,619-induced aggregation of washed human platelets. The format is functional. Summed up:
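Aspirin-treated, washed human platelets stimulated with U 46619 (stable PGH₂/TxA₂ mimic); aggregation inhibition measured; IC50.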

In experiment [2] the target is T1, Thromboxane-A synthase (Homo sapiens, UniProt P24557).
T1 sequence (P24557 whole entry): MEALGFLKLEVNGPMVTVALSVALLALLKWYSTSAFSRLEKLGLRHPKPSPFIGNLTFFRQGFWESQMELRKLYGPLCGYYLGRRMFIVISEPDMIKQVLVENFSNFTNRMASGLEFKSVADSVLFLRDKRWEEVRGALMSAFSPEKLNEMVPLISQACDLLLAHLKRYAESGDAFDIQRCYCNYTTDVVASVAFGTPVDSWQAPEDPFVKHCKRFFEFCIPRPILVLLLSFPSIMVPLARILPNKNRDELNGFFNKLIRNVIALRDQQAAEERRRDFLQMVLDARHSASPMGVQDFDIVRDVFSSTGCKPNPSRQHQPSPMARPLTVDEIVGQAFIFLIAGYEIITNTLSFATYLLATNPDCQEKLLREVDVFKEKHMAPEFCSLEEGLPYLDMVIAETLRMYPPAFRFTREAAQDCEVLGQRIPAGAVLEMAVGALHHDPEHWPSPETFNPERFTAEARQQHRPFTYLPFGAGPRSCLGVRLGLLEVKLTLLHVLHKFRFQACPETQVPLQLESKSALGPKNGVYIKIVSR
The experiment can be described thus: Inhibitory activity against human Thromboxane A2 synthase. Summed up:
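Human platelet microsomal preparation incubated with (14C)arachidonic acid; thromboxane synthase inhibition read as reduced TxB₂ formation; IC50.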

Experiment [3] is filed under the species Homo sapiens. Kind of experiment: Antagonist activity against U-46,619-induced aggregation of platelet rich plasma (PRP). Type of experiment: functional. The gist of the method: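 Human platelet-rich plasma stimulated with U 46619; aggregation inhibition measured; IC50.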
Experiment [4] in a line: Ratio of platelet rich plasma to that of washed platelets.
Experiment [5] is filed under the species Oryctolagus cuniculus. Kind of experiment: Antagonist activity against contraction of rabbit aortic strips. Type of experiment: functional. Conditions: Aorta. Summed up: (§1)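 Thoracic aorta segments (~3 cm) from anesthetized male New Zealand rabbits (1.4–2.4 kg), cleaned of fat; 2.0 g preload, 1 h equilibration. Contraction evoked by U 46619 (3 × 10⁻⁹ M) to plateau (20 min), then washed back to baseline. IC50 from a single determination.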

The species named for experiment [6] is Oryctolagus cuniculus. Kind of experiment: Antagonist activity against contraction of rabbit aortic strips; (agonist activity was observed at 10e-5-10e-7M). The format is functional, Aorta. The gist of the method: as §1

For 16 compounds, IC50 and Ratio results are on record in ChEMBL document CHEMBL1126260, “Thromboxane receptor antagonism combined with thromboxane synthase inhibition. 2. Synthesis and biological activity of 8-(benzenesulfonamido)-7-(3-pyridinyl)octaonic acid and related compounds” (J Med Chem, 1992).

For `O=C(O)CCCC(CNS(=O)(=O)c1ccc(Cl)cc1)c1cccnc1` (stereo not drawn), the values for the IC50 in experiment [1] and in experiment [2] were > 10000 nM and 2000 nM, respectively.

As to `Cl.O=C(O)CCCCCC(CNS(=O)(=O)c1ccc(Cl)c(Cl)c1)c1cccnc1` (stereo not drawn), the IC50 in experiment [1] is 80 nM; in experiment [3] it was 2500 nM; in experiment [5], 1000 nM; in experiment [2] it was 40 nM. Besides, the Ratio in experiment [4] is 32.

On to `COc1ccc(S(=O)(=O)NCC(CCCCCC(=O)O)c2cccnc2)cc1` (stereo not drawn), for which the IC50 worked out at 300 nM in experiment [1] and 940 nM in experiment [2].

Turning to `Cl.O=C(O)CCCCCCC(CNS(=O)(=O)c1ccc(Cl)cc1)c1cccnc1` (stereo not drawn), the half-inhibitory concentration (IC50) in experiment [1] was 10 nM; in experiment [3] it was 200 nM; in experiment [2], 240 nM; in experiment [6], “Agonist”. The Ratio in experiment [4] stood at 20.

As for `O=C(O)CCCCC(CNS(=O)(=O)c1ccc(Cl)cc1)c1cccnc1` (stereo not drawn), the IC50 in experiment [1] was 80 nM; in experiment [2], 77 nM.

`CN(CC(CCCCCC(=O)O)c1cccnc1)S(=O)(=O)c1ccc(Cl)cc1` (stereo not drawn): the IC50 in experiment [1] and in experiment [2] was > 10000 nM each time.

For `NC(=O)CCCCCC(CNS(=O)(=O)c1ccccc1)c1cccnc1` (stereo not drawn), the half-maximal inhibitory concentration (IC50) in experiment [1] and in experiment [2] was > 10000 nM in each case.

`Cc1ccccc1S(=O)(=O)NCC(CCCCCC(=O)O)c1cccnc1` (stereo not drawn): the IC50 in experiment [1] is 380 nM; in experiment [2], 200 nM.

Regarding `Cl.O=C(O)CCCCCC(CNS(=O)(=O)c1ccc(Cl)cc1)c1cccnc1` (stereo not drawn), the results for the IC50 in experiment [3] and in experiment [6] were 600 nM and “Agonist”, respectively. Further, the Ratio in experiment [4] stood at 30.

As to `O=C(O)CCCCCC(CNS(=O)(=O)c1ccc(C(=O)O)cc1)c1cccnc1` (stereo not drawn), the IC50 in experiment [1] and in experiment [2] was > 10000 nM in each case.

For `O=C(O)CCCCCC(CNS(=O)(=O)c1ccc([N+](=O)[O-])cc1)c1cccnc1` (stereo not drawn), the IC50 was found to be 70 nM in experiment [1] and 120 nM in experiment [2].

On to `O=C(O)COc1ccc(CCNS(=O)(=O)c2ccccc2)cc1` [SULOTROBAN], for which the half-inhibitory concentration (IC50) in experiment [1] came out at 1500 nM; in experiment [3], 4000 nM. Moreover, the Ratio in experiment [4] amounted to 2.6.

`Cl.O=C(O)CCCCCC(CNS(=O)(=O)c1ccccc1)c1cccnc1` (stereo in doubt; 6): the IC50 in experiment [1] was 250 nM; in experiment [3], 2100 nM; in experiment [5], 400 nM; in experiment [2], 210 nM. Moreover, the Ratio in experiment [4] came to 8.2.

On to `O=C(O)CCCCCC(CNS(=O)(=O)c1ccccc1)c1cccnc1` (stereo in doubt; 25), for which the IC50 in experiment [1] was 250 nM; in experiment [2], > 10000 nM.

Consider `COC(=O)CCCCCC(CNS(=O)(=O)c1ccccc1)c1cccnc1` (stereo not drawn), for which the IC50 in experiment [1] and in experiment [2] was > 10000 nM throughout.

Take `Cc1ccc(S(=O)(=O)NCC(CCCCCC(=O)O)c2cccnc2)cc1` (stereo not drawn): the 50% inhibitory concentration (IC50) came out at 200 nM in experiment [1] and 50 nM in experiment [2].

One may read the IC50 as the concentration that inhibits the measured activity by half. Higher therefore signals weaker potency in that assay.
